# Results pooled from the literature.
# Protocols differ between the studies behind these lines.
# Target: Mitogen-activated protein kinase 8 (MAPK8, Homo sapiens, UniProt P45983)
SMILES,assay,conditions,measurement,value
c1ccc(N2CCN(Cc3nc4ccccc4[nH]3)CC2)nc1,"binding, competition with immobilised ligand",1 µM,remaining binding,100%
Cn1c2c(Cl)c(Cl)ccc2c2cn[nH]c(=O)c21,"thermal stability, DSF",10 µM,ΔTm,-0.3 °C
C[C@@H]1CN(c2cc(-c3nn(C)c4ccc(OC5(C)CC5)cc34)ncn2)C[C@H](C)O1,"cell-free assay, competition with immobilised ligand",1 µM,remaining binding,82%
C=CC(=O)Nc1cc(Nc2nccc(Nc3cc(Cl)c(F)cc3C(C)(C)O)n2)c(OC)cc1N1CC[C@@H](N(C)C)C1,"enzyme activity, inhibitor",1 µM,inhibition,-3%
Cc1cnc(NC2CCOCC2)nc1-n1cnc(C(=O)NC(CN)c2cc(F)cc(Cl)c2)c1 (centres unmarked),"enzyme activity, inhibitor, radiometric",1 µM,remaining activity,56%
CN(C)C1CCN(CC#Cc2nn(C3CCCC3)c3nc(NCc4ccccc4)ncc23)C1 (centres unmarked),"enzyme activity, inhibitor, FRET",1 µM,inhibition,5%
COc1cc(-c2cc(-c3ccc(N4CCNCC4)cc3)cnc2C)cc(OC)c1OC,"enzyme activity, inhibitor",0.1 µM,inhibition,0%
Nc1nc(NC2CCCCC2)sc1C(=O)c1ccccc1,"enzyme activity, inhibitor",10 µM,remaining activity,60%
CNCc1ccc(-c2cc(-c3nc(-c4ccc(S(=O)(=O)C(C)C)cc4)cnc3N)on2)cc1,"enzyme activity, inhibitor",2 µM,inhibition,8%
O=C(Nc1cnn(-c2csc(C(=O)NC3COC3)c2)c1)Nc1ccccc1Cl,"enzyme activity, inhibitor",5 µM,remaining activity,57.6%
CCOCCn1cc(C(=O)Nc2ccc(-n3nc(-c4cccnc4)cc3C(F)(F)F)cn2)ccc1=O,"cell-free assay, competition with immobilised ligand",1 µM,remaining binding,72%
COc1cc2ncnc(Nc3ccc(Oc4ccccc4)c(C)c3C)c2cc1OC,"enzyme activity, inhibitor",1 µM,inhibition,2%
CC/C(=N\NC(=O)NCc1cccc(O)c1)c1ccc(O)c(C)c1O,"enzyme activity, inhibitor",0.1 µM,inhibition,-2.4%
Cn1c2c(c3ccc(Cl)c(Cl)c31)C(C#N)C(C)(C)NC2=O (centres unmarked),"thermal stability, DSF",10 µM,ΔTm,1.3 °C
COc1cc(Cl)c(C(=O)N[C@@H](CN[C@H]2CC[C@@H](N)CC2)Cc2ccc(C#N)cc2)cc1-c1ccc(CN[C@H](C)c2ccc(C)cc2)o1,"enzyme activity, inhibitor",1 µM,remaining activity,100%
Cc1ccc(C(=O)Nc2ccc(CN3CCN(C)CC3)c(C(F)(F)F)c2)cc1C#Cc1cnc2cccnn12,"enzyme activity, inhibitor",23.5 nM,remaining activity,82%
CC(C)(C)c1nc(-c2cccc(NS(=O)(=O)c3c(F)cccc3F)c2F)c(-c2ccnc(N)n2)s1,"enzyme activity, inhibitor, radiometric",1 µM,remaining activity,89%
Cc1cc(NC(=O)c2cccc3cc(-c4cccc5[nH]nc(N)c45)ccc23)ccc1F,"enzyme activity, inhibitor",0.1 µM,activity vs control,103%
COc1cc2c(N3CCN(C(=O)Nc4ccc(OC(C)C)cc4)CC3)ncnc2cc1OCCCN1CCCCC1,cell-free assay,0.5 µM,remaining signal,105%
FC(F)(F)Oc1cccc(-c2cnc3ccc(-c4ccncc4)nn23)c1,"enzyme activity, inhibitor, radiometric",1 µM,activity vs control,91%
N#CCCc1ccc2c(c1)-c1[nH]c3ccc([N+](=O)[O-])cc3c1CC(=O)N2,cell-free assay,0.5 µM,remaining signal,93.1%
COc1cc(Nc2cnc(C#N)c(O[C@H](C)CN(C)C)n2)ncc1-c1cnn(C)c1,"enzyme activity, inhibitor, radiometric",10 µM,remaining activity,93%
CC1(C)NC(=O)c2[nH]c3c(Cl)c(Cl)ccc3c2C1C#N (centres unmarked),"thermal stability, DSF",10 µM,ΔTm,0.8 °C
FC(F)c1nc2ccccc2n1-c1nc(N2CCOCC2)nc(N2CCOCC2)n1,"enzyme activity, inhibitor",10 µM,remaining activity,93%
CN1CC(Oc2cnc(C#N)cc2-c2ccn3nc(NC(=O)C4CC4)cc3c2)C1,"enzyme activity, inhibitor",1 µM,inhibition,-4%
CC(C)(O)c1cncc(-c2nc3ccc(F)cc3n2C2CC2)c1,"cell-free assay, competition with immobilised ligand",1 µM,remaining binding,100%
N#Cc1c(NC(=O)c2cccc3ccccc23)sc2c1CCCC2,cell-free assay,0.5 µM,remaining signal,87.3%
CCCOc1ccc([C@@H]2[C@@H](C(=O)O)[C@H](c3ccc4c(c3)OCO4)CN2CC(=O)Nc2c(CC)cccc2CC)cc1,"cell-free assay, competition with immobilised ligand",1 µM,remaining binding,87%
CCC1(CC)NC(=O)c2c(c3ccc(Cl)c(Cl)c3n2C)C1C#N (centres unmarked),"thermal stability, DSF",10 µM,ΔTm,0.3 °C
Cc1cc(NC(=O)c2cccc(S(F)(F)(F)(F)F)c2)cc(-n2ccn3nc(-c4cccnc4)cc23)c1,"cell-free assay, competition with immobilised ligand",1 µM,remaining binding,55.9%
CCN1CCC2(CC1)NC(=O)c1c(c3ccc(Cl)c(Cl)c3n1C)C2C#N (racemic),"thermal stability, DSF",10 µM,ΔTm,0.6 °C
CCS(=O)(=O)c1cc2cc(C[C@](O)(CC(C)(C)c3ccc(F)cc3C(N)=O)C(F)(F)F)[nH]c2cn1,"cell-free assay, competition with immobilised ligand",1 µM,remaining binding,100%
COc1cc(/C=C/C(=O)CC(=O)/C=C/c2ccc(O)c(OC)c2)ccc1O,"enzyme activity, inhibitor",1 µM,activity vs control,99%
CN([C@@H]1CCc2c(CC(=O)O)c3ccccc3n2C1)S(=O)(=O)c1ccc(F)cc1,"cell-free assay, competition with immobilised ligand",1 µM,remaining binding,77%
CCN(CC)CCNC(=O)c1c(C)[nH]c(/C=C2\C(=O)Nc3ccc(F)cc32)c1C,cell-free assay,0.5 µM,remaining signal,91.8%
